Laboratory results taken from ChEMBL document CHEMBL1806353, “Synthesis of antitrypanosomal 1,2-dioxane derivatives based on a natural product scaffold” (Bioorg Med Chem Lett, 2011).

test system: Trypanosoma brucei brucei; test: Antitrypanosomal activity against blood stream form of Trypanosoma brucei brucei BF427 after 48 hrs by Alamar Blue assay; type: functional, organism-based; details: BF427, 48 h
Summary of the method: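 Bloodstream-form T. b. brucei 427, starting inoculum 2 × 10³ parasites per well, exposed to 2-fold serial drug dilutions in HMI-9 with 10% FBS for 48 h at 37 °C, 5% CO₂. Final DMSO no more than 0.08%. Alamar Blue then added for a further 4 h, fluorescence read at 544/590 nm. IC50 from three biological replicates, each averaging three technical replicates.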

Point of comparison: `N#CC=C[C@@H]1CC[C@@H](CC(=O)OCc2ccccc2)OO1` (mixture of isomers), IC50 3140 nM. Against it:
- C=C[C@@H]1CC[C@@H](CC(=O)OCc2ccccc2)OO1 — within 1.5-fold, 3030 nM
- CCOC(=O)/C=C\[C@@H]1CC[C@@H](CC(=O)OCc2ccccc2)OO1 — 2.3-fold lower, 1350 nM
- CCOC(=O)/C=C/[C@@H]1CC[C@@H](CC(=O)OCc2ccccc2)OO1 — 5.1-fold lower, 620 nM
- CC(=O)/C=C\[C@@H]1CC[C@@H](CC(=O)OCc2ccccc2)OO1 — 1.7-fold lower, 1880 nM
- CC(C)(C)OC(=O)/C=C\[C@@H]1CC[C@@H](CC(=O)OCc2ccccc2)OO1 — 8.5-fold lower, 370 nM
- CC(C)(C)OC(=O)/C=C/[C@@H]1CC[C@@H](CC(=O)OCc2ccccc2)OO1 — 16-fold lower, 200 nM
- O=C(/C=C\[C@@H]1CC[C@@H](CC(=O)OCc2ccccc2)OO1)OCc1ccccc1 — 13-fold lower, 240 nM
- O=C(/C=C/[C@@H]1CC[C@@H](CC(=O)OCc2ccccc2)OO1)OCc1ccccc1 — 4.9-fold lower, 640 nM
- CC(=O)/C=C/[C@@H]1CC[C@@H](CC(=O)OCc2ccccc2)OO1 — 3.5-fold lower, 900 nM
- O=C(C[C@@H]1CC[C@@H](/C=C\C(=O)c2ccccc2)OO1)OCc1ccccc1 — 5.4-fold lower, 580 nM
- O=C(C[C@@H]1CC[C@@H](/C=C/C(=O)c2ccccc2)OO1)OCc1ccccc1 — 6.2-fold lower, 510 nM
- N=C(N)c1ccc(OCCCCCOc2ccc(C(=N)N)cc2)cc1 — 3.7-fold lower, 860 nM
